# Results reported in ChEMBL document CHEMBL2010670, “Discovery of a clinical stage multi-kinase inhibitor sodium (E)-2-{2-methoxy-5-[(2',4',6'-trimethoxystyrylsulfonyl)methyl]phenylamino}acetate (ON 01910.Na): synthesis, structure-activity relationship, and biological activity” (J Med Chem, 2011).
# How the values were obtained:
# BT-20 = experiment: Cytotoxicity against human BT20 cells after 96 hrs by trypan blue exclusion assay; type: functional, cell-based; conditions: BT-20, 96 h
# Method in brief: (§1)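 Cells grown in DMEM or RPMI with 10% FBS and penicillin-streptomycin, seeded at 1.0 × 10⁵ cells/mL/well in 6-well dishes. Compound added at a range of concentrations 24 h after seeding. Viable cells counted by trypan blue exclusion from duplicate wells after 96 h of exposure; dose-response end point.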
# MCF7 = experiment: Cytotoxicity against human MCF7 cells after 96 hrs by trypan blue exclusion assay; type: functional, cell-based; conditions: MCF7, 96 h; method in brief: as §1
# SK-BR-3 = experiment: Cytotoxicity against human SKBR3 cells after 96 hrs by trypan blue exclusion assay; type: functional, cell-based; conditions: SK-BR-3, 96 h
# Method in brief: (§2)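 Cells grown in DMEM or RPMI with 10% FBS and 1 unit/mL penicillin-streptomycin, seeded at 1.0 × 10⁵ cells/mL/well in 6-well dishes; compound added 24 h later at various concentrations. After 96 h of treatment, viable cells counted by trypan blue exclusion in duplicate wells; dose-response end point.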
# BT-474 = experiment: Cytotoxicity against human BT474 cells after 96 hrs by trypan blue exclusion assay; type: functional, cell-based; conditions: BT-474, 96 h; method in brief: as §1
# MDA-MB-231 = experiment: Cytotoxicity against human MDA-MB-231 cells after 96 hrs by trypan blue exclusion assay; type: functional, cell-based; conditions: MDA-MB-231, 96 h; method in brief: as §1
# MDA-MB-157 = experiment: Cytotoxicity against human MDA-MB-157 cells after 96 hrs by trypan blue exclusion assay; type: functional, cell-based; conditions: MDA-MB-157, 96 h; method in brief: as §1
# HCC70 = experiment: Cytotoxicity against human HCC70 cells after 96 hrs by trypan blue exclusion assay; type: functional, cell-based; conditions: HCC70, 96 h; method in brief: as §1
# [1] = Cytotoxicity against human HCC1428 cells after 96 hrs by trypan blue exclusion assay; type: functional, cell-based; conditions: HCC1428, 96 h; method in brief: as §1
# DU-145 = experiment: Cytotoxicity against human DU145 cells after 96 hrs by trypan blue exclusion assay; type: functional, cell-based; conditions: du-145; method in brief: as §1
# PC-3 = experiment: Cytotoxicity against human PC3 cells after 96 hrs by trypan blue exclusion assay; type: functional, cell-based; conditions: PC-3, 96 h; method in brief: as §1
# A549 = experiment: Cytotoxicity against human A549 cells after 96 hrs by trypan blue exclusion assay; type: functional, cell-based; conditions: A549, 96 h; method in brief: as §1
# NCI-H1975 = experiment: Cytotoxicity against human NCI-H1975 cells after 96 hrs by trypan blue exclusion assay; type: functional, cell-based; conditions: NCI-H1975, 96 h; method in brief: as §1
# COLO 205 = experiment: Cytotoxicity against human COLO205 cells after 96 hrs by trypan blue exclusion assay; type: functional, cell-based; conditions: COLO 205, 96 h; method in brief: as §1
# HCT-116 = experiment: Cytotoxicity against human HCT116 cells after 96 hrs by trypan blue exclusion assay; type: functional, cell-based; conditions: HCT-116, 96 h; method in brief: as §1
# [2] = Cytotoxicity against human COLO320 cells after 96 hrs by trypan blue exclusion assay; type: functional, cell-based; conditions: COLO 320, 96 h; method in brief: as §1
# [3] = Cytotoxicity against human WM1341D cells after 96 hrs by trypan blue exclusion assay; type: functional, cell-based; method in brief: as §2
# [4] = Cytotoxicity against human DND1A cells after 96 hrs by trypan blue exclusion assay; type: functional, cell-based; method in brief: as §1
# K562 = experiment: Cytotoxicity against human K562 cells after 96 hrs by trypan blue exclusion assay; type: functional, cell-based; conditions: k562; method in brief: as §1
# MOLT-4 = experiment: Cytotoxicity against human MOLT4 cells after 96 hrs by trypan blue exclusion assay; type: functional, cell-based; conditions: MOLT-4, 96 h; method in brief: as §1
# [5] = Cytotoxicity against human Z138C cells after 96 hrs by trypan blue exclusion assay; type: functional, cell-based; method in brief: as §2
# U-937 = experiment: Cytotoxicity against human U937 cells after 96 hrs by trypan blue exclusion assay; type: functional, cell-based; conditions: U-937, 96 h; method in brief: as §2
# U-266 = experiment: Cytotoxicity against human U266 cells after 96 hrs by trypan blue exclusion assay; type: functional, cell-based; conditions: U-266, 96 h; method in brief: as §2
# OPM-2 = experiment: Cytotoxicity against human OPM2 cells after 96 hrs by trypan blue exclusion assay; type: functional, cell-based; conditions: OPM-2, 96 h; method in brief: as §1
# [6] = Cytotoxicity against human KG1a cells after 96 hrs by trypan blue exclusion assay; type: functional, cell-based; conditions: KG-1a; method in brief: as §1
# [7] = Cytotoxicity against human PS41 cells after 96 hrs by trypan blue exclusion assay; type: cell-based; conditions: PS41, 96 h; method in brief: as §1
# HUVEC = experiment: Cytotoxicity against HUVEC after 96 hrs by trypan blue exclusion assay; type: cell-based; conditions: Homo sapiens; method in brief: as §1
# [8] = Cytotoxicity against human MES-SA cells assessed as cell viability after 96 hrs by trypan blue exclusion; type: functional, cell-based; method in brief: as §1
# [9] = Cytotoxicity against multidrug-resistant human MES-SA/Dx5 cells assessed as cell viability after 96 hrs by trypan blue exclusion; type: functional, cell-based; conditions: MES-SA/Dx5, 96 h; method in brief: as §2
# HFL1 = experiment: Induction of apoptosis in human HFL1 cells assessed as PARP1 cleavage at 0.25 to 5 uM after 48 hrs by Western blot analysis; type: cell-based; conditions: hfl1, 48 h
# Method in brief: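 DU145 or HFL-1 cells plated at 3.0 × 10⁶ per […], treated 24 h later with DMSO or compound for 48 h. Frozen pellets lysed in 1% NP40/PBS with protease inhibitors. Equal protein run on 10% SDS-PAGE, transferred to nitrocellulose, probed with anti-PARP antibody, ECL detection.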
# Mus musculus = experiment: Toxicity against NCR-nu/nu, Taconic mouse xenografted with human BT20 cells assessed as decrease in body weight at 200 mg/kg, ip administered every other day for 22 days; type: organism-based, BT-20; design: dose 200 mg/kg, route intraperitoneal; scale not given: the % may be the effect or the level left; conditions: in vivo, 528 h
# Method in brief: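 Female athymic nude mice bearing subcutaneous BT20 hind-leg xenografts (0.5–1.0 × 10⁷ cells) grouped about 14 days later at ~70 mm³ (N=9). Dosed 200 mg/kg in PBS or PBS alone, Q2D × 20; methods state tail-vein IV, legend states IP. Body weight recorded at each tumor measurement, three times weekly; observed for toxicity signs; mean ± SEM.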
structure (smiles),measurement,setting,value
COc1cc(OC)c(/C=C/S(=O)(=O)Cc2ccc(OC)c(NCC(=O)[O-])c2)c(OC)c1.[Na+] [RIGOSERTIB SODIUM],IC50,BT-20,0.08 µM
same,IC50,MCF7,0.075 µM
same,IC50,SK-BR-3,0.075 µM
same,IC50,BT-474,0.05 µM
same,IC50,MDA-MB-231,0.025 µM
same,IC50,MDA-MB-157,0.075 µM
same,IC50,HCC70,0.075 µM
same,IC50,[1],0.06 µM
same,IC50,DU-145,0.1 µM
same,IC50,PC-3,0.15 µM
same,IC50,A549,0.09 µM
same,IC50,NCI-H1975,0.09 µM
same,IC50,COLO 205,0.15 µM
same,IC50,HCT-116,0.075 µM
same,IC50,[2],0.06 µM
same,IC50,[3],0.1 µM
same,IC50,[4],0.075 µM
same,IC50,K562,0.015 µM
same,IC50,MOLT-4,0.04 µM
same,IC50,[5],0.075 µM
same,IC50,U-937,0.01 µM
same,IC50,U-266,0.025 µM
same,IC50,OPM-2,0.015 µM
same,IC50,[6],0.03 µM
same,IC50,[7],> 100 µM
same,IC50,HUVEC,> 100 µM
same,IC50,[8],0.1 µM
same,IC50,[9],0.1 µM
same,Activity,HFL1,Non-toxic
same,Activity,Mus musculus,< 10%
